The RNAGym collection of RNA variant scans (doi:10.1126/science.aae0568)
Fewer inactive variants are shown than the library holds.

B1: tRNA (parent)
chain: GUUCCGUUGGCGUAAUGGUAACGCGUCUCCCUCCUAAGGAGAAGACUGCGGGUUCGAGUCCCGUACGGAACG

Variants of: B1
Experiment: yeast fitness relative to wild type (ratio to wild type); higher = fitter; tRNA-Arg(CCU), competitive growth, 37 C, YPD
Method in brief: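 The tRNA-Arg(CCU) gene variants were made by chemical synthesis with a 3% per-site mutation rate at 69 sites and inserted at the native genomic locus of Saccharomyces cerevisiae. After pooling, the strains were competed in YPD at 37°C for 24 hours in six parallel replicates. Gene amplicons from the start population and each end population were read by 100-nucleotide paired-end sequencing, and Darwinian fitness relative to wild type was taken from genotype frequency changes. Genotypes needed ≥ 100 starting reads, and estimates < 0.5 were set to 0.5.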

Point of comparison: A20U C62A, yeast fitness 0.73. Against it:
- A20U C34G A42G A43U G63A A65G — lower, ≤ 0.5
- A20U G38C C61G A69G — lower, ≤ 0.5
- A20U C66U — higher, 0.8
- A20U C46G — higher, 1.07
- A20U G50A A57U — lower, 0.529
- A20U G23A C61U — lower, 0.561
- A21C A36U C46U — lower, ≤ 0.5
- A20U C55U — higher, 0.76
- A20U C55G — lower, 0.669
- A20U U32C — higher, 0.882
- A20U U32A — higher, 0.78
- A20U G58A — higher, 0.907
- A20U G25A C60A A65U A70G — lower, ≤ 0.5
- A20U G25A — higher, 1.03
- A21C A43U — higher, 0.902
- A20U C55G C62U — lower, 0.508
- A20U G39C C55G — lower, ≤ 0.5
- A20U G23A A65G G68C — lower, 0.513
- A20U G48C C61G C66U — lower, 0.505
- A20U G38A G67C — lower, ≤ 0.5
- A20U C49U A65C — lower, 0.655
- A21C A43C A57C — lower, ≤ 0.5
- A21C A45U — lower, 0.631
- A20U C62U A70U — lower, 0.65
- A20U U26A A65C G67C — lower, 0.563
- A20U C55U G67A — lower, ≤ 0.5
- A20U C33U G38C A40U G44C G51C C60U — lower, 0.558
- A20U G25A C27U — lower, 0.595
- A20U C34U G51C C60U — lower, ≤ 0.5
- A20U U26C C30A — lower, ≤ 0.5
- A21C A45C U47G C49U — lower, ≤ 0.5
- A20U U47A A70G — lower, 0.62
- A20U G23A C31U G39A G56A — lower, ≤ 0.5
- A20U C61U G67U — lower, ≤ 0.5
- A21C A45C C49U U54C — lower, ≤ 0.5
- A20U G38A C46A — lower, 0.541
- A20U U64C A69C — lower, 0.657
- A20U U35C U59A — lower, ≤ 0.5
- A20U U32C G38C A65G — lower, ≤ 0.5
- A20U C46U C60A — lower, 0.566
- A20U C62G G63C — lower, 0.601
- A20U C34G A42G A43U A65G — lower, 0.573
- A21C — higher, 0.973
- A20U G48A C62G — lower, 0.602
- A20U C34A G58A — lower, ≤ 0.5
- A20U G23A U28C C31U G39A G56A — lower, ≤ 0.5
- A20U C49U A69U — lower, 0.683
- A20U U26A A43G — lower, ≤ 0.5
- A20U U28A A40U C62A — lower, ≤ 0.5
- A20U C34G G48C G67A G68C — lower, ≤ 0.5
- A20U C49A G52A C61U — lower, ≤ 0.5
- A20U G25C C60G — lower, 0.676
- A20U G44A — lower, 0.662
- A20U U28G C33U U35G C60A — lower, ≤ 0.5
- A20U U32A C46G — lower, 0.586
- A21C A37U G51A — lower, ≤ 0.5
- A21C A37G C49A — lower, ≤ 0.5
- A21C A43U C49U G68A — lower, ≤ 0.5
- A20U U64C — higher, 0.902
- A20U U64A — higher, 0.821
- A21C A37U — lower, 0.646
- A21C A37G — lower, 0.638
- A20U C49A — lower, 0.708
- A20U C49U — higher, 0.899
- A20U G23A C27U A65G G68C — lower, ≤ 0.5
- A20U C33U C61U A70U — lower, ≤ 0.5
- A20U G67U — lower, 0.681
- A21C A36C — lower, 0.697
- A20U U28A G38C A40G U59C — lower, 0.637
- A20U C34G A36C C55U A65U — lower, ≤ 0.5
- A20U U47G C62G G68A — lower, ≤ 0.5
- A20U U28A A69U — lower, 0.585
- A20U C46U G63A — higher, 0.777
- A21C A45C C49U U64C — lower, ≤ 0.5
- A20U U35A G44C — lower, ≤ 0.5
- A20U C61G A65U — lower, ≤ 0.5
- A20U G39A G51A U54G A65C A70C — lower, 0.554
- A20U C34G G38C G50C C60A A70C — lower, ≤ 0.5
- A20U C46U A69C — higher, 0.744
- A20U C49G A69U — lower, 0.677
- A20U G48A C61A A65C — lower, ≤ 0.5
- A20U C34G A37G — lower, ≤ 0.5
- A20U G25A A69C — higher, 0.963
- A20U U26A C61A A69C — lower, ≤ 0.5
- A20U G51A U53G C60G — lower, ≤ 0.5
- A20U G50A A65U — lower, ≤ 0.5
- A20U G51A — higher, 0.811
- A21C A42U — lower, 0.639
- A20U G23A G68A A69U A70U — lower, ≤ 0.5
- A20U C34G G48C U59C — lower, 0.548
- A20U G23A A57C — lower, ≤ 0.5
- A20U U35A G38A — lower, 0.613
- A20U C34A G67A — lower, ≤ 0.5
- A21C A65U G68C — lower, ≤ 0.5
- A20U U47A A69U — lower, 0.619
- A20U C34G A42G A43U A65G A70U — lower, ≤ 0.5
- A20U U26C C46U G51A — lower, ≤ 0.5
- A21C A45U G52A C62A — lower, ≤ 0.5
- A20U C49G U54C — lower, ≤ 0.5
- A21C A57G G67A — lower, ≤ 0.5
- A20U G39C G48C G52C U53A — lower, ≤ 0.5
- A20U G41A — higher, 0.867
- A20U G50A — higher, 0.88
- A20U C60G G67A — lower, ≤ 0.5
- A20U U35C C49U C55U U64C — lower, 0.588
- A20U G48A U64C — lower, 0.589
- A20U G39A G51C C55G — lower, ≤ 0.5
- A20U C33A C55U C61A — lower, ≤ 0.5
- A20U C61A C62U A65U A69C — lower, ≤ 0.5
- A21C A57G A69G — lower, ≤ 0.5
- A20U G48C — higher, 0.84
- A21C A45U U47A U53A — lower, ≤ 0.5
- A20U C31U G51C — lower, 0.562
- A21C A57C C62A — lower, ≤ 0.5
- A20U C34U A40U — lower, ≤ 0.5
- A20U U35C A57G — lower, 0.546
- A20U G38C A65G C66U — lower, ≤ 0.5
- A20U U28C G44A C46U G48A C60G C62A C66G — lower, 0.578
- A20U G23A C34A A36U — lower, ≤ 0.5
- A21C A45C C49U G67A — lower, ≤ 0.5
- A20U U28C A40U A70U — lower, ≤ 0.5
- A21C A37U G58A — lower, ≤ 0.5
- A20U C62U — higher, 1.02
- A20U C34A G41C G56C — lower, ≤ 0.5
- A20U G38A — lower, 0.69
- A20U G38C — higher, 0.775
- A20U U59C — higher, 0.917
- A21C A37G U59G — lower, ≤ 0.5
- A20U G23C A45U G58A A70C — lower, ≤ 0.5
- A20U C34G G48C U59C C61U — higher, 0.791
- A20U G25A G63A — lower, 0.716
- A20U G25C U47A C60G — lower, ≤ 0.5
- A20U G44C C55A — lower, ≤ 0.5
- A21C A36U C55U — lower, 0.626
- A21C A57U C60U C62U C66U — lower, 0.612
- A20U U26C U47C A70G — lower, 0.603
- A21C A37C C55G G58A — lower, ≤ 0.5
- A20U C34U G51C — lower, ≤ 0.5
- A21C A45U G52A — lower, 0.503
- A20U U47C C60G A65U A70G — lower, 0.573
- A20U U47A — lower, 0.673
- A21C A57U — higher, 0.752
- A20U C34A U59A — lower, 0.538
- A20U G25A C66U — higher, 0.761
- A20U G23A — higher, 0.822
- A20U C34G A42G A43U G67A — lower, ≤ 0.5
- A20U C49U G67A — lower, 0.585
- A21C A42U U54A — lower, ≤ 0.5
- A21C A42U G58A — lower, 0.549
- A20U G23A G56A A69C — lower, ≤ 0.5
- A20U G50A U59C G67C — lower, ≤ 0.5
- A20U C34A C49U G58C C62A A69C — lower, ≤ 0.5
- A20U U28C C49U — lower, 0.61
- A20U C46U A70U — higher, 0.79
- A20U G41C G56C G68C — lower, ≤ 0.5
- A21C A42G U54G — lower, 0.555
- A20U G38A C49A C60G — lower, ≤ 0.5
- A20U G38A A70G — lower, 0.516
- A21C A65G — higher, 0.863
- A21C A65U — lower, 0.697
- A21C A65C — lower, 0.677
- A20U G56A — higher, 0.922
- A21C A65U G67A — lower, 0.543
- A20U U35C A36G — lower, 0.592
- A21C A36U C46G C62A A69C — lower, ≤ 0.5
- A20U G38A C55U A65G — lower, ≤ 0.5
